Rows were chosen to be rich in hits. Some 1.3% of all compounds tested hit in one or more screens of this group.
Diaphorase inh – diaphorase inhibition or chemical oxidation counter-screen. inhibition, % at 20 µM. AID 1217. diaphorase resazurin-to-resorufin fluorescence, NADH, 16 min; bacterial (C. kluyveri) enzyme, not human. 190,000 compounds, 0.69% hits;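 active means primary screen inhibition at 20 µM above a set limit, cut at about 50% in these data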;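 further: plate controls were DMSO with full reaction for no effect and wells lacking NADH for full effect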
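Assay system – diaphorase enzyme from Clostridium kluyveri · Amount – diaphorase 0.14 U/mL (working solution) · Times – reaction incubation of 16 min at room temperature · Controls – No-NADH positive control and DMSO neutral control · Signal – resorufin fluorescence 544/590 nm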
Tb hexokinase – T. brucei hexokinase 1 inhibition; recombinant TbHK1, G6PDH-coupled NADH A340; inhibition, % at 10 µM; 220,000 compounds, 0.11% hits; AID 1430;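 active means inhibition of 50% or more in the single-dose primary screen; inactive means inhibition below 50%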
PfGluPho inh – PfG6PD (Plasmodium falciparum) enzyme inhibition; PfGluPho enzyme, NADPH resazurin-diaphorase fluorescence; 350,000 compounds, 0.78% hits; inhibition, % at 20 µM;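 active means inhibition reaching at least a set limit at 20 µM in the primary screen, cut at about 59% in these data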;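 further: 0% = DMSO wells with substrate and 100% = DMSO wells lacking glucose-6-phosphate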
G6PDH CS – counter-screen for G6PDH assay hits: L. mesenteroides G6PDH inhibition | Purified L. mesenteroides G6PDH, diaphorase/resazurin coupled fluorescence, 45 min | inhibition, % at 5 µM | 200,000 compounds, 0.12% hits | AID 1020; in the data active means inhibition above about 50%
Diaph act CS – activates diaphorase or chemically reduces, flagging diaphorase assay artifacts; activation factor at 20 µM; 190,000 compounds, 0.005% hits; Diaphorase/resazurin coupled assay, resorufin fluorescence, 16 min; active compounds read high; 1 = vehicle wells, 0 = NADH-free wells;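 active means diaphorase activity raised at least twofold by the compound at 20 µM; inactive means activation factor below 2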
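Material: purified diaphorase enzyme from Clostridium kluyveri; Also added: 0.114 mM NADH and 0.1 mM resazurin, final amounts; Doses: single compound dose of 20 µM, 1% DMSO final; Times: 16 min enzyme reaction, ambient temperature; Detection: resorufin fluorescence, excitation 544 nm, emission 590 nm; Measure: increased resorufin signal from activators or reducing compounds.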
HKDC1 inh – blocks human hexokinase HKDC1 activity; inhibition, % at 20 µM; recombinant HKDC1, G6PDH/diaphorase resazurin coupled fluorescence; 340,000 compounds, 0.16% hits;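 active means inhibition above about 35% when tested at 20 µM, limit read from the data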;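 further: plate controls were DMSO wells with enzyme for no effect and DMSO wells lacking enzyme for full effect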
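Test system: HK5 enzyme. Quantity: 5 µg/mL HK5 final. Reagent: glucose and ATP substrates. Schedule: 90 min reaction incubation at room temperature, dark. Technique: resazurin-to-resorufin fluorescence via G6PDH and diaphorase coupling, 525/613 nm. Control set: DMSO wells with and without enzyme mix.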
PfG6PD confirm – PfG6PD inhibition, single-dose confirmed. shares compounds with PfGluPho inh. recombinant PfGluPho, NADPH-diaphorase-resazurin fluorescence. inhibition, % at 20 µM. 2,400 compounds, 34% hits;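 active means inhibition of at least 50% at 20 µM in any single replicate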;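 further: 0% = DMSO with substrate and 100% = DMSO lacking glucose-6-phosphate substrate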
Diaph ctr 10uM – diaphorase inhibition or oxidation at 10 uM NADPH | AID 504862 | inhibition, % at 20 µM | shares compounds with PfGluPho inh | diaphorase-coupled resazurin reduction, fluorescence, NADPH 10 uM | 820 compounds, 39% hits;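 active means average inhibition reaching 50% or more with the compound at 20 µM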;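 further: resorufin red fluorescence formed as diaphorase reduces resazurin using NADPH; 0% = DMSO with enzyme and 100% = DMSO without enzyme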
Diaphorase 30uM – counter-screen for P. falciparum G6PD inhibitors: diaphorase inhibitors, oxidizers; shares compounds with PfGluPho inh; Diaphorase/resazurin coupled assay, resorufin fluorescence, 30 uM NADPH; inhibition, % at 20 µM; 820 compounds, 29% hits;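 active means inhibition averaging 50% or more, tested at 20 µM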;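 further: 0% = DMSO with enzyme and 100% = DMSO wells lacking diaphorase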
* = called active by the depositor; x = no result shown; ! = not confirmed by another sample.

SMILES	Diaphorase inh	Tb hexokinase	PfGluPho inh	G6PDH CS	Diaph act CS	HKDC1 inh	PfG6PD confirm	others
COC(=O)c1cc([N+](=O)[O-])c(C)c(C)n1	x	x	10	x	x	x	x
c1ccc(-c2nnc3sc(-c4csc5c4CCCC5)nn23)cc1	3	3	73*	-26	1	2	3
O=C(CN1CCN(c2ccc(O)cc2)CC1)N1CCc2ccccc21	x	x	63*	x	x	4	20
O=C(Nc1ccccc1)C1=C[C@H](c2ccccc2)C[C@H](OCCCCO)O1	x	x	-6	x	x	-4	x
O=C(CCCOc1ccc(Cl)cc1Cl)N/N=C/c1ccc(Cl)cc1	5	2	62*	-5	0.9	-7	21
O=C(NC1CC1)c1cccc(NC(=O)C2CCN(S(=O)(=O)c3ccccc3C(F)(F)F)CC2)c1	x	x	-2	x	x	x	x
S=C(NCc1ccccc1)NNc1nc2ccccc2[nH]1	22	1	77*	-2	0.8	13	45
O=C(C[n+]1ccc(C(=O)NCCCO)cc1)c1cccc(Br)c1	x	-14	13	x	x	-1	x
CC(=O)N1CCN(CC(=O)Nc2ccccc2Sc2ccc(Cl)cc2)CC1	-6	-1	11	15	1.1	14	x
Oc1cc2c(cc1O)C1c3ccc(O)c(O)c3OCC1(O)C2 (stereo not given)	78*	12	113*	32	0.2	7	106*	Diaph ctr 10uM=74*;Diaphorase 30uM=47
Cc1ccc(NC(=O)c2cc(C)n(-c3ccccc3)c2C)cc1	14	9	95*	-5	0.9	-6	53*	Diaph ctr 10uM=53*;Diaphorase 30uM=34
Cc1ccc(-c2nc3ccc([N+](=O)[O-])cc3[nH]2)cc1	9	-19	99*	-6	0.9	0	38
O=C(Cc1ccccc1)NCC(=O)OCC(=O)c1ccc([N+](=O)[O-])cc1	8	6	68*	-3	0.9	-1	67*	Diaph ctr 10uM=-2;Diaphorase 30uM=-6
CCCCNc1cc(=O)n(C)c(=O)n1C	5	1	-11	6	0.9	-2	x
CC(C)N(CCc1ccncc1)C(=S)Nc1cccc(Cl)c1	1	-9	-2	12	1	-3	x
COC(=O)C1=C[C@@H](C(=O)OC)[C@@H]2C3=C(C(=O)C2(C)C)[C@H](c2ccccc2)[C@@H]2C(=O)N(C)C(=O)[C@@H]2[C@@H]3C1	x	x	-4	x	x	1	x
Cc1ccc(N(CC(=O)N/N=C/c2cccc(Br)c2)S(C)(=O)=O)cc1	11	26	115*	13	0.9	-8	86*	Diaph ctr 10uM=79*;Diaphorase 30uM=71*
Cc1c(C(=O)Nc2ccc3c(c2)OCCO3)sc2nc(-c3ccccc3)cn12	18	3	58	7	0.8	-3	x
Cc1ccc(C)c(NC(=S)NNC(=O)c2cc3c(s2)CCC(C)C3)c1 (stereo not given)	10	6	-5	-12	0.9	-12	x
CC(C)CN1C=C2C(=O)C(C)(OC(=O)CCc3ccccc3)C(=O)C=C2C=C1c1ccc(C#N)cc1 (stereo not given)	x	-34	58	x	x	21	x
CCOC(=O)c1oc2ccccc2c1NC(=O)c1cccc(OC)c1OC	-4	-3	9	-12	1	-3	x
COc1ccc2[nH]cc(CCNC(=O)c3ccc4ccccc4n3)c2c1	x	x	62*	x	x	4	40
Cc1cc(C)c2sc(NC(=O)C3=COCCO3)nc2c1	x	x	75*	x	x	4	47*	Diaph ctr 10uM=30;Diaphorase 30uM=21
COc1cc(NC(=O)c2cccc(C)c2)ccc1NC(=O)c1cc2ccccc2o1	x	x	7	x	x	-7	x
CCOC(=O)/C(C#N)=C/c1cc2ccccc2nc1N1CCOCC1	14	-18	1	3	0.9	-12	x
NC(=S)N/N=C/c1c[nH]c2ccc(OCc3ccccc3)cc12	x	x	60*	x	x	6	27
Cc1nc(Cc2nnc(SC(C)C(=O)Nc3ccccc3)o2)cs1 (stereo not given)	x	x	11	x	x	x	x
O=C(NCCOc1ccc(Cl)cc1)C1CC(=O)N(c2ccc3c(c2)OCCO3)C1 (stereo not given)	x	x	-2	x	x	-4	x
CCn1cc(/C=N/NC(=O)c2ccc(C#N)cc2F)c2ccccc21	8	-42	107*	4	0.9	-2	89*	Diaph ctr 10uM=81*;Diaphorase 30uM=64*
